Results: ChEMBL document CHEMBL2169813, “Cell death triggered by synthetic flavonoids in human leukemia cells is amplified by the inhibition of extracellular signal-regulated kinase signaling” (Eur J Med Chem, 2012)
Activity calls are given as the source filed them. The calls are words filed in the database; no cut-off is given here.

Experiments:
HL-60 [1] = assay: Induction of apoptosis in human HL60 cells assessed as hypodiploid cells level incubated for 24 hrs in presence of 2 uM p38MAPK inhibitor SB203580 by flow cytometry; assay type: functional, cell-based
Summary of the method: (§1)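 HL-60 cells preincubated 1 h with PD98059 (10 µM), SP600125 (10 µM) or SB203580 (2 µM), then treated with compound. Hypodiploid (apoptotic) cells quantified by flow cytometry of propidium iodide-stained nuclei. Three independent experiments, each in triplicate.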

HL-60 [2] = assay: Induction of apoptosis in human HL60 cells assessed as hypodiploid cells level incubated for 24 hrs in presence of 10 uM JNK/SAPK inhibitor SP600125 by flow cytometry; assay type: functional, cell-based; summary of the method: as §1
[3] = biological target: T1, Mitogen-activated protein kinase; ERK1/ERK2 (Homo sapiens) (UniProt P27361+P28482); assay: Induction of ERK1/2 phosphorylation in human HL60 cells after 30 mins in presence of 10 uM MEK1/2 inhibitor PD98059 by Western blotting; assay type: cell-based; details: HL-60
T1 sequence (P27361 whole entry, looked up): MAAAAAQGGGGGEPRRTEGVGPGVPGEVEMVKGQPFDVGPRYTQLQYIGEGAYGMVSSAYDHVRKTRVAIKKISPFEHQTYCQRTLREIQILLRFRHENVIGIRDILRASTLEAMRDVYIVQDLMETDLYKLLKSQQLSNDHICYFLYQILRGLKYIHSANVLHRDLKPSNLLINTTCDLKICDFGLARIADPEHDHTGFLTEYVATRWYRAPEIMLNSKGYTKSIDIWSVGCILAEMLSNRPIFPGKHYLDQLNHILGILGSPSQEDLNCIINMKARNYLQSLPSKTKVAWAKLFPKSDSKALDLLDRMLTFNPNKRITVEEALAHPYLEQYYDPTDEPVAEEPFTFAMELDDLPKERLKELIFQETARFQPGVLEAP
T1 sequence (P28482 whole entry, looked up): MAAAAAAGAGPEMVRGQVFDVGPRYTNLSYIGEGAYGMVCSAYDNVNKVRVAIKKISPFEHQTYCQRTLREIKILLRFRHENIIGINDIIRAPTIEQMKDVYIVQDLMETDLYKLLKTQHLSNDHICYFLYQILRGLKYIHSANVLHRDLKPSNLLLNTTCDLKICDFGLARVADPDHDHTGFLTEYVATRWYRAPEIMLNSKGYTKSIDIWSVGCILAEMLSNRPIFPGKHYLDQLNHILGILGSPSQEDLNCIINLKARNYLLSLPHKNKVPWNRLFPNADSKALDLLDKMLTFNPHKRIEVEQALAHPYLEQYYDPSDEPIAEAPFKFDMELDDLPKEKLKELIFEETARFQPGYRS
Summary of the method: (§2)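 HL-60 cells (1 × 10⁶/mL) treated with compound (10–30 µM) for various times. Where used, PD98059 (10 µM) was added 1 h beforehand. Lysates run on 10% SDS-PAGE and immunoblotted for phosphorylated ERK 1/2, JNK/SAPK or p38MAPK. Blots stripped and reprobed for the total kinase as loading control.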

HL-60 [4] = assay: Increase in apoptosis in human HL60 cells assessed as hypodiploid cells level incubated for 24 hrs in presence of 10 uM MEK1/2 inhibitor PD98059 by flow cytometry (reference value: 15%); assay type: functional; summary of the method: as §1
[5] = biological target: T2, c-Jun N-terminal kinase, JNK (Homo sapiens) (UniProt P45983+P53779+P45984); assay: Induction of JNK/SAPK phosphorylation in human HL60 cells after 6 hrs by Western blotting; assay type: cell-based; details: HL-60; summary of the method: as §2
[6] = biological target: T1, Mitogen-activated protein kinase; ERK1/ERK2 (Homo sapiens); assay: Induction of ERK1/2 phosphorylation in human HL60 cells after 6 hrs by Western blotting; assay type: cell-based; details: HL-60; summary of the method: as §2
[7] = biological target: T3, MAP kinase p38 (Homo sapiens) (UniProt O15264+Q15759+Q16539+P53778); assay: Induction of p38MAPK phosphorylation in human HL60 cells after 4 hrs by Western blotting; assay type: cell-based; details: HL-60; summary of the method: as §2
[8] = biological target: T3, MAP kinase p38 (Homo sapiens); assay: Induction of p38MAPK phosphorylation in human HL60 cells after 30 mins by Western blotting; assay type: cell-based; details: HL-60; summary of the method: as §2
[9] = biological target: T2, c-Jun N-terminal kinase, JNK (Homo sapiens); assay: Induction of JNK/SAPK phosphorylation in human HL60 cells after 30 mins by Western blotting; assay type: cell-based; details: HL-60; summary of the method: as §2
HL-60 [10] = assay: Induction of apoptosis in human HL60 cells assessed as hypodiploid cells level at 30 uM incubated for 24 hrs in presence of caspase-9 inhibitor z-LEHD-fmk by flow cytometry; assay type: functional, cell-based
Summary of the method: (§3)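 HL-60 cells given 30 µM compound for 24 h, alone or with z-VAD-fmk (100 µM), z-DEVD-fmk, z-IETD-fmk or z-LEHD-fmk (each 50 µM). Propidium iodide staining, hypodiploid cells quantified by flow cytometry. Three independent experiments, each in triplicate.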

HL-60 [11] = assay: Induction of apoptosis in human HL60 cells assessed as hypodiploid cells level at 30 uM incubated for 24 hrs in presence of caspase-8 inhibitor z-IETD-fmk by flow cytometry; assay type: functional, cell-based; summary of the method: as §3
HL-60 [12] = assay: Induction of apoptosis in human HL60 cells assessed as hypodiploid cells level at 30 uM incubated for 24 hrs in presence of caspase-3 and -7 inhibitor z-DEVD-fmk by flow cytometry; assay type: functional, cell-based; summary of the method: as §3
HL-60 [13] = assay: Induction of apoptosis in human HL60 cells assessed as hypodiploid cells level at 30 uM incubated for 24 hrs in presence of caspase inhibitor z-VAD-fmk by flow cytometry; assay type: functional, cell-based; summary of the method: as §3
HL-60 [14] = assay: Induction of procaspase-7 processing in human HL60 cells at 30 uM incubated for 24 hrs by immunoblotting method; assay type: functional, cell-based
Summary of the method: (§4)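 HL-60 cells (1 × 10⁶/mL) exposed to compound, harvested at 24 h. Lysed in Tris-HCl pH 7.4/Triton X-100 buffer with phosphatase and protease inhibitors, 15 min at 4 °C. Equal protein run on SDS-PAGE (7.5% PARP, 12.5% caspases) and immunoblotted on PVDF. β-Actin used as loading control.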

HL-60 [15] = assay: Induction of procaspase-3 processing in human HL60 cells at 30 uM incubated for 24 hrs by immunoblotting method; assay type: functional, cell-based; summary of the method: as §4
HL-60 [16] = assay: Induction of procaspase-6 processing in human HL60 cells at 30 uM incubated for 24 hrs by immunoblotting method; assay type: functional, cell-based; summary of the method: as §4
HL-60 [17] = assay: Induction of Bid protein cleavage in human HL60 cells at 30 uM incubated for 24 hrs by Western blotting method; assay type: functional, cell-based; summary of the method: as §4
HL-60 [18] = assay: Induction of procaspase-9 cleavage in human HL60 cells at 30 uM incubated for 24 hrs by immunoblotting method; assay type: functional, cell-based; summary of the method: as §4
HL-60 [19] = assay: Induction of procaspase-8 hydrolysis in human HL60 cells at 30 uM incubated for 24 hrs by immunoblotting method; assay type: functional, cell-based; summary of the method: as §4
HL-60 [20] = assay: Induction of cytochrome-c release in human HL60 cells at 30 uM incubated for 24 hrs by immunoblotting method; assay type: functional, cell-based
Summary of the method: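 HL-60 cells treated 24 h with 30 µM compound. Cytosolic extracts immunoblotted for cytochrome c released from mitochondria. β-Actin used as loading control.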

HL-60 [21] = assay: Induction of caspase activation in human HL60 cells assessed as increase in PARP cleavage at 30 uM incubated for 24 hrs by immunoblotting method; assay type: functional, cell-based; summary of the method: as §4
HL-60 [22] = assay: Induction of p21'Cip1 protein expression in human HL60 cells at 30 uM incubated for 24 hrs by Western blotting method; assay type: functional, cell-based; summary of the method: as §4
HL-60 [23] = assay: Induction of cyclin D1 protein expression in human HL60 cells at 30 uM incubated for 24 hrs by Western blotting method; assay type: functional, cell-based; summary of the method: as §4
HL-60 [24] = assay: Cell cycle arrest in human HL60 cells assessed as accumulation at S phase at 30 uM incubated for 24 hrs by flow cytometry (reference value: 16.7 +/- 0.5%); assay type: functional
HL-60 [25] = assay: Cell cycle arrest in human HL60 cells assessed as accumulation at G2/M phase at 30 uM incubated for 24 hrs by flow cytometry (reference value: 33.2 +/- 2.1%); assay type: functional
HL-60 [26] = assay: Cell cycle arrest in human HL60 cells assessed as accumulation at G1 phase at 30 uM incubated for 24 hrs by flow cytometry (reference value: 48 +/- 1.6%); assay type: functional
HL-60 [27] = assay: Cell cycle arrest in human HL60 cells assessed as accumulation at G2/M phase at 10 uM incubated for 24 hrs by flow cytometry (reference value: 33.2 +/- 2.1%); assay type: functional
HL-60 [28] = assay: Cell cycle arrest in human HL60 cells assessed as accumulation at G1 phase at 10 uM incubated for 24 hrs by flow cytometry (reference value: 48 +/- 1.6%); assay type: functional
HL-60 [29] = assay: Cell cycle arrest in human HL60 cells assessed as accumulation at S phase at 10 uM incubated for 24 hrs by flow cytometry (reference value: 16.7 +/- 0.5%); assay type: functional
HL-60 [30] = assay: Cell cycle arrest in human HL60 cells assessed as accumulation at subG1 phase at 10 uM incubated for 24 hrs by flow cytometry (reference value: 2.3 +/- 0.5%); assay type: functional
HL-60 [31] = assay: Induction of DNA fragmentation in human HL60 cells at 30 uM incubated for 24 hrs by agarose gel electrophoresis; assay type: functional, cell-based
Summary of the method: (§5)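 HL-60 cells treated with the indicated concentrations. Genomic DNA extracted, run on agarose gel and visualised under UV after ethidium bromide staining, looking for internucleosomal fragmentation.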

HL-60 [32] = assay: Induction of DNA fragmentation in human HL60 cells at 10 uM incubated for 24 hrs by agarose gel electrophoresis; assay type: functional, cell-based; summary of the method: as §5
HL-60 [33] = assay: Induction of apoptosis in human HL60 cells assessed as incidence of condensed and fragmented chromatin at 30 uM incubated for 24 hrs by fluorescent microscopy; assay type: functional, cell-based
PBMC = assay: Induction of MLL gene cleavage in human proliferating PBMCs at 30 uM incubated for 16 hrs by inverse PCR method; assay type: functional, cell-based
Summary of the method: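 Peripheral blood mononuclear cells exposed to 30 µM compound for 16 h. Genomic DNA digested with Xba I and circularised. Nested inverse PCR (MF1–MR1, then MF2–MR2). Wild-type MLL removed by Pvu II digestion before PCR to reveal rearrangement products.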

HL-60 [34] = assay: Cytotoxicity against human HL60 cells assessed as cell viability after 48 hrs at 30 uM by MTT assay; assay type: functional; details: HL-60, 48 h, read-out: Activity
Summary of the method: (§6)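 HL-60 cells, quiescent (fresh) PBMC and phytohemagglutinin-activated healthy human PBMC cultured 48 h over a concentration range of compound. Proliferation measured. Means ± SE of two independent experiments, each in triplicate.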

HL-60 [35] = assay: Cytotoxicity against human HL60 cells after 72 hrs by MTT assay; assay type: functional, cell-based; details: HL-60, 72 h
Summary of the method: (§7)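 MTT colorimetric assay on HL-60 and HL-60/MX1 cells (RPMI 1640, 10% heat-inactivated FBS), 72 h exposure, absorbance 570 nm. IC50 obtained graphically by curve fitting. Means ± S.E. of three independent experiments, each in triplicate.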

[36] = biological target: T1, Mitogen-activated protein kinase; ERK1/ERK2 (Homo sapiens); assay: Induction of ERK1/2 phosphorylation in human HL60 cells after 30 mins by Western blotting; assay type: cell-based; details: HL-60; summary of the method: as §2
HL-60 [37] = assay: Cell cycle arrest in human HL60 cells assessed as accumulation at subG1 phase at 30 uM incubated for 24 hrs by flow cytometry (reference value: 2.3 +/- 0.5%); assay type: functional
[38] = Cytotoxicity against human HL60/MX1 cells after 72 hrs by MTT assay; assay type: functional, cell-based; details: HL60/MX1, 72 h; summary of the method: as §7
[39] = Cytotoxicity against human proliferating PBMCs assessed as cell viability after 48 hrs at 30 uM by MTT assay; assay type: cell-based, PBMC; details: read-out: Activity; summary of the method: as §6
HL-60 [40] = assay: Cytotoxicity against human HL60 cells at 100 uM after 72 hrs by MTT assay
HL-60 [41] = assay: Induction of apoptosis in human HL60 cells assessed as changes in nuclear morphology at 30 uM incubated for 24 hrs by fluorescence microscopy (reference value: 4.9 +/- 1.0%)

Q: With `COC(=O)c1c(C)c(C)cc2c(=O)cc(-c3ccccc3C)oc12` as the compound, how does the Activity (HL-60 [1]) read?
A: Active

Q: And the Activity (HL-60 [2])?
A: Active

Q: And the Activity [3]?
A: inactive

Q: And the Activity (HL-60 [4])?
A: 25%

Q: What about the Activity [5] of the same compound?
A: Active

Q: And the Activity [6]?
A: Active

Q: And the Activity [7]?
A: inactive

Q: And the Activity [8]?
A: Active

Q: And the Activity [9]?
A: Active

Q: What about the Activity (HL-60 [10]) of the same compound?
A: inactive

Q: What about the Activity (HL-60 [11]) of the same compound?
A: inactive

Q: What about the Activity (HL-60 [12]) of the same compound?
A: inactive

Q: And the Activity (HL-60 [13])?
A: inactive

Q: And the Activity (HL-60 [14])?
A: Active

Q: What about the Activity (HL-60 [15]) of the same compound?
A: Active

Q: What about the Activity (HL-60 [16]) of the same compound?
A: Active

Q: And the Activity (HL-60 [17])?
A: Active

Q: And the Activity (HL-60 [18])?
A: Active

Q: And the Activity (HL-60 [19])?
A: Active

Q: What about the Activity (HL-60 [20]) of the same compound?
A: Active

Q: And the Activity (HL-60 [21])?
A: Active

Q: What about the Activity (HL-60 [22]) of the same compound?
A: Active

Q: What about the Activity (HL-60 [23]) of the same compound?
A: Active

Q: And the Activity (HL-60 [24])?
A: 7.6%

Q: And the Activity (HL-60 [25])?
A: 11.8%

Q: What about the Activity (HL-60 [26]) of the same compound?
A: 48.1%

Q: And the Activity (HL-60 [27])?
A: 24.4%

Q: What about the Activity (HL-60 [28]) of the same compound?
A: 53%

Q: What about the Activity (HL-60 [29]) of the same compound?
A: 16.6%

Q: What about the Activity (HL-60 [30]) of the same compound?
A: 5.5%

Q: And the Activity (HL-60 [31])?
A: Active

Q: What about the Activity (HL-60 [32]) of the same compound?
A: Active

Q: What about the Activity (HL-60 [33]) of the same compound?
A: Active

Q: And the Activity (PBMC)?
A: Active

Q: And the viability at 30 µM (HL-60 [34])?
A: 25%

Q: And the IC50 (HL-60 [35])?
A: 10.1 µM

Q: What about the Activity [36] of the same compound?
A: Active

Q: And the Activity (HL-60 [37])?
A: 28.5%

Q: And the IC50 [38]?
A: 18.9 µM

Q: And the viability at 48 h, 30 µM [39]?
A: 75%

Q: What about the Activity (HL-60 [40]) of the same compound?
A: Active

Q: And the Activity (HL-60 [41])?
A: 26.9%
